The text below walks through data of ChEMBL document CHEMBL1157645, “Synthesis of 2-(thienyl-2-yl or -3-yl)-4-furyl-6-aryl pyridine derivatives and evaluation of their topoisomerase I and II inhibitory activity, cytotoxicity, and structure-activity relationship” (Bioorg Med Chem, 2010).

For one experiment, the system named is DU-145. As to the kind of experiment: Cytotoxicity against human DU145 cells in presence of 10% fetal bovine serum. Type of experiment: functional, cell-based. In short, it runs like this: (§1)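 Cells cultured per supplier's instructions and seeded at 2–4 × 10⁴ cells per well. On day 2 the medium was replaced with medium containing graded compound concentrations. On day 4 cell counting kit-8 was added for a further 4 h, and absorbance was read at 450 nm. Values are 50% inhibitory concentrations, given as mean from three experiments run in triplicate.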

Experiment [1] deals with T1, DNA topoisomerase 1 (Homo sapiens) (UniProt P11387).
T1 sequence (whole entry): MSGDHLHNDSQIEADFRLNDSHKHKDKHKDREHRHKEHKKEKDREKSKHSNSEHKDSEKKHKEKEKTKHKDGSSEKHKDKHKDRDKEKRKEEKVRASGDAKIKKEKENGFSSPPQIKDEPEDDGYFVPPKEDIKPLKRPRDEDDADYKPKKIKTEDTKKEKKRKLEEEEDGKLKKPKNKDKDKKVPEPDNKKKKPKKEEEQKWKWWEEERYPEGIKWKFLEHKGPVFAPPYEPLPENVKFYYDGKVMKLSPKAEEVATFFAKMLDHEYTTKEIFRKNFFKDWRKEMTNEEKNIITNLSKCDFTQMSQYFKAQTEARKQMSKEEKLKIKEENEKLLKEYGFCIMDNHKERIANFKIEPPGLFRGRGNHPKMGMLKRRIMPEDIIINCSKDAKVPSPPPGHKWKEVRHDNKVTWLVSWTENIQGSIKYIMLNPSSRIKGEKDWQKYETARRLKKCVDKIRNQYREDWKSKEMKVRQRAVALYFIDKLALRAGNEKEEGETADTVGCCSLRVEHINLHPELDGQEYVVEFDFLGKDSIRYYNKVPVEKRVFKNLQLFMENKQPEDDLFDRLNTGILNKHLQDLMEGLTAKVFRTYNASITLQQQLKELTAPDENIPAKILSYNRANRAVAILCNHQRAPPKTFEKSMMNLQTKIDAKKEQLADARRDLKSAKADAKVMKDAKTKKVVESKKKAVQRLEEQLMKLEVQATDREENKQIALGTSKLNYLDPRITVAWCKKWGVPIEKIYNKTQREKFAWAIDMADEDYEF
Nature of the experiment: Inhibition of human recombinant topoisomerase 1 assessed as inhibition of relaxation of supercoiled pBR322 DNA at 20 uM by agarose gel electrophoresis. The essentials:
(§2)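 100 ng pBR322 DNA was incubated with 0.4 units of recombinant human topo I, with or without compound (DMSO stocks at 20 mM), for 30 min at 37 °C in 10 mM Tris–HCl pH 7.9, 150 mM NaCl, 0.1% BSA, 1 mM spermidine and 5% glycerol. The reaction was stopped with sarkosyl/bromophenol blue/glycerol and run on 1% agarose in TAE at 15 V for 7 h. Relaxation was read from ethidium bromide staining.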

The target in experiment [2] is DNA topoisomerase 2-alpha (Homo sapiens) (UniProt P11388). As to the kind of experiment: Inhibition of human recombinant DNA topoisomerase 2 assessed as inhibition of relaxation of supercoiled pBR322 DNA at 20 uM by agarose gel electrophoresis. In short, it runs like this:
(§3)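 pBR322 DNA was incubated with two units of human topo IIα, with or without compound (DMSO stocks at 20 mM), in 10 mM Tris–HCl pH 7.9 with 50 mM NaCl, 5 mM MgCl₂, 1 mM EDTA, 1 mM ATP and BSA, for 30 min at 30 °C. The reaction was stopped with EDTA and run on 1% agarose in TAE at 25 V for 4 h. Gels were stained with ethidium bromide, and supercoiled DNA was quantified under UV.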

The target is the same in experiment [3]. Nature of the experiment: Inhibition of human recombinant DNA topoisomerase 2 assessed as inhibition of relaxation of supercoiled pBR322 DNA at 100 uM by agarose gel electrophoresis. In short, it runs like this: as §3
A further experiment concerns K562. Nature of the experiment: Cytotoxicity against human K562 cells in presence of 10% fetal bovine serum. It is filed as functional, cell-based. The essentials:
as §1

The target of experiment [4] is T1, DNA topoisomerase 1 (Homo sapiens). As to the kind of experiment: Inhibition of human recombinant topoisomerase 1 assessed as inhibition of relaxation of supercoiled pBR322 DNA at 100 uM by agarose gel electrophoresis. In short, it runs like this: as §2
The subject of another experiment is MCF7. Nature of the experiment: Cytotoxicity against human MCF7 cells in presence of 10% fetal bovine serum. It is filed as functional. In short, it runs like this:
as §1

A further experiment concerns HCT-15. Nature of the experiment: Cytotoxicity against human HCT15 cells in presence of 10% fetal bovine serum. It is filed as functional, cell-based. In short, it runs like this:
as §1

The next experiment deals with HeLa. As to the kind of experiment: Cytotoxicity against human HeLa cells in presence of 10% fetal bovine serum. It is filed as functional, cell-based. In short, it runs like this: as §1

In general, IC50 refers to the concentration at which inhibition is half-maximal. For orientation: inhibition means the share of the control response that was lost under treatment.

DNA topoisomerase 2-alpha (Homo sapiens), sequence (P11388 whole entry): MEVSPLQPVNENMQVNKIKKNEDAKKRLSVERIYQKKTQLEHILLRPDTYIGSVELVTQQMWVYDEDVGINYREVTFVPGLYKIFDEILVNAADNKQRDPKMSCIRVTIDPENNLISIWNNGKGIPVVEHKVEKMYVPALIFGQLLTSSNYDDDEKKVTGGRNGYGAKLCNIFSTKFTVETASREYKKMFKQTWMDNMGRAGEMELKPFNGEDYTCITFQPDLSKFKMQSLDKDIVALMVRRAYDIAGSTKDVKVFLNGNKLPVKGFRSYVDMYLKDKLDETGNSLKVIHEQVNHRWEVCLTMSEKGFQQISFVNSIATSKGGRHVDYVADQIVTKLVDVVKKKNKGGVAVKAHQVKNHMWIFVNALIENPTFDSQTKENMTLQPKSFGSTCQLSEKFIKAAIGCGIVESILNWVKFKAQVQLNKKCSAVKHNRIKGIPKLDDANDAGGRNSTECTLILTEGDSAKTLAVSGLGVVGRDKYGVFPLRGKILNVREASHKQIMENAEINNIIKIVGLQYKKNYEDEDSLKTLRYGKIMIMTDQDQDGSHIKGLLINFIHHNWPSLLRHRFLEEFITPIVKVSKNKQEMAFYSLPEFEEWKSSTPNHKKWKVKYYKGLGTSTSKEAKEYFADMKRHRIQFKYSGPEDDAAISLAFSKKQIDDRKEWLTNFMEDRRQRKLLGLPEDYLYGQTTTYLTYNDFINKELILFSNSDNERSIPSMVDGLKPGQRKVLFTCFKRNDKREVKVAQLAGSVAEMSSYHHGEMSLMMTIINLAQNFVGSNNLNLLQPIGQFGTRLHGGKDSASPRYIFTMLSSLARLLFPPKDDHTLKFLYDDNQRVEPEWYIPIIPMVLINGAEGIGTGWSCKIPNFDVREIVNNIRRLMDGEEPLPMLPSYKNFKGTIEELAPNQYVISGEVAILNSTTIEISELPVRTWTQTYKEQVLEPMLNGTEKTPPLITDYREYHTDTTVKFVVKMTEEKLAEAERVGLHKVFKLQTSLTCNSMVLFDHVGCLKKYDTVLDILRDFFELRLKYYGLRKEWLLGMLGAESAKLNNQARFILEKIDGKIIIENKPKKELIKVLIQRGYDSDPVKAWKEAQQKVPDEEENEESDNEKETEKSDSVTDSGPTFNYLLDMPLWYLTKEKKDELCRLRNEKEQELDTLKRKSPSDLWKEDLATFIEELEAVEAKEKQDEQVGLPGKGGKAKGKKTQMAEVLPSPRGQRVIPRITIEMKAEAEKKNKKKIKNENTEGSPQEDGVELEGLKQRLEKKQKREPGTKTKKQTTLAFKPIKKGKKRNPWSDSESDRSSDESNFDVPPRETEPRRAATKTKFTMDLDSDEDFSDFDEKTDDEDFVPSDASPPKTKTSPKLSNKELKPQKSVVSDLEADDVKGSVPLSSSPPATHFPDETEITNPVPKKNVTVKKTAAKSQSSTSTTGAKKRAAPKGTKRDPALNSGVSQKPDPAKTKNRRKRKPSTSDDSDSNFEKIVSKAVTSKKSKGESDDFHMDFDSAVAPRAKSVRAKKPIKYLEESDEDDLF

For the molecule `Clc1ccc(-c2cc(-c3ccc(Cl)o3)cc(-c3ccsc3)n2)cc1`, the half-inhibitory concentration (IC50) with DU-145 stood at 19.5 µM; in the experiment on K562, 18.7 µM; in the experiment on MCF7, 1.77 µM; with HCT-15 it was 5.19 µM; in the experiment with HeLa, 8.41 µM. The inhibition turned out to be 5.2% in experiment [1], 65.7% in experiment [2], 75.9% in experiment [3] and 29.8% in [4].
As to `Clc1ccc(-c2cc(-c3ccc(Cl)o3)cc(-c3cccs3)n2)cc1`, the IC50 in the experiment on DU-145 was 19.2 µM; in the experiment on K562, 20.9 µM; in the experiment on MCF7, 2.45 µM; in the experiment with HCT-15, 14.2 µM; in the experiment with HeLa, 21.3 µM. Moreover, the inhibition worked out at 6.3% in [1], 38.1% in [2], 42.5% in experiment [3] and 38.9% in [4].
Turning to `Clc1cccc(-c2cc(-c3ccc(Cl)o3)cc(-c3cccs3)n2)c1`, the IC50 is 18.1 µM in the experiment on DU-145; 19.8 µM in the experiment on K562; 2.86 µM with MCF7; 15.5 µM in the experiment with HCT-15; 12.8 µM with HeLa. The inhibition in experiment [1] is 8.5%; in experiment [2], 32.7%; in [3], 44.7%; in experiment [4], 42%.
